Source: publication PMC3023924 (Bioorganic & medicinal chemistry, 2010)
Structures can show the parent of a compound that is named as a salt.

What was measured:
6Xhis-hDAT = 6Xhis-hDAT (Homo sapiens, UniProt Q01959); assay: DAT photoaffinity labeling with [125I]-; type: binding; conditions: HEK hDAT cells; 30 nM, UV 254 nm, immunoprecipitation (not shown)
[1] = Storage stability of radioligand by HPLC; type: physicochemical; conditions: 20 weeks at −20 °C in the dark
Summary of the method: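 The radioiodinated test compound was made by Chloramine-T iododestannylation and purified by reversed-phase HPLC (C-18, 8 × 100 mm, 6 μm; 3 mL/min; MeOH 35%/CH₃CN 35%/aqueous 30% with Et₃N 2.1% v/v and HOAc 2.8% v/v; radioactivity plus UV 254 nm detection). It was then trapped on a C-18 cartridge and eluted with MeOH. The storage period spanned more than two ¹²⁵I half-lives.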

DAT = conditions: cited from earlier work; for IC50: read-out: DAT IC50 for inhibition of [3H]-WIN-35,428 binding
[2] = molecular target: T1, human dopamine transporter (hDAT) (Homo sapiens, UniProt Q01959); assay: [3H]-WIN-35,428 binding inhibition at hDAT N2A neuroblastoma cells; conditions: from Ki values
[3] = molecular target: T1, human dopamine transporter (hDAT); assay: [3H]-dopamine uptake inhibition at hDAT N2A neuroblastoma cells; type: cell-based; conditions: Table 1
rDAT = conditions: pattern previously seen; cited from earlier work
[4] = tested on: adult attention-deficit hyperactivity disorder (ADHD); conditions: immediate-release and long-acting preparations; cited from earlier work
rat striatal DAT = rat striatal DAT (Rattus norvegicus, UniProt P23977); assay: DAT photoaffinity labeling with [125I]-; type: binding; conditions: 30 nM [125I]-(±)-3a; 10 μM or 100 μM competitor; band density vs. control
Chain of rat striatal DAT (P23977 whole entry): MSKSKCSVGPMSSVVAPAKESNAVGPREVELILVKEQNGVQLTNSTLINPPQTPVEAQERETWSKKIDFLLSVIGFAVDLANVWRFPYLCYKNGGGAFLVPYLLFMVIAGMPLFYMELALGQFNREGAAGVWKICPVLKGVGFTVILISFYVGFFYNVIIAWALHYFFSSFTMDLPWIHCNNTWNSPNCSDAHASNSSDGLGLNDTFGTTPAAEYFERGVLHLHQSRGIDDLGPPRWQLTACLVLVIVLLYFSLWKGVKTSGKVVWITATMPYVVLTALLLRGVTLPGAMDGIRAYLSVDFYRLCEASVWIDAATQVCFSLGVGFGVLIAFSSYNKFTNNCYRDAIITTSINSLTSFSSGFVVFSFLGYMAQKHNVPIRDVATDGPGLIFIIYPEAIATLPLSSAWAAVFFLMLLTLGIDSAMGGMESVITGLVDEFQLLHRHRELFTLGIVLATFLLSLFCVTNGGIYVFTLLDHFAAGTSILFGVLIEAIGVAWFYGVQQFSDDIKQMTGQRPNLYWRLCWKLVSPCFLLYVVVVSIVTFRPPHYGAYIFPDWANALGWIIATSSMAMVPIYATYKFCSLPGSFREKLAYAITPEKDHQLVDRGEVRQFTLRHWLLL

T1 sequence (Q01959 whole entry): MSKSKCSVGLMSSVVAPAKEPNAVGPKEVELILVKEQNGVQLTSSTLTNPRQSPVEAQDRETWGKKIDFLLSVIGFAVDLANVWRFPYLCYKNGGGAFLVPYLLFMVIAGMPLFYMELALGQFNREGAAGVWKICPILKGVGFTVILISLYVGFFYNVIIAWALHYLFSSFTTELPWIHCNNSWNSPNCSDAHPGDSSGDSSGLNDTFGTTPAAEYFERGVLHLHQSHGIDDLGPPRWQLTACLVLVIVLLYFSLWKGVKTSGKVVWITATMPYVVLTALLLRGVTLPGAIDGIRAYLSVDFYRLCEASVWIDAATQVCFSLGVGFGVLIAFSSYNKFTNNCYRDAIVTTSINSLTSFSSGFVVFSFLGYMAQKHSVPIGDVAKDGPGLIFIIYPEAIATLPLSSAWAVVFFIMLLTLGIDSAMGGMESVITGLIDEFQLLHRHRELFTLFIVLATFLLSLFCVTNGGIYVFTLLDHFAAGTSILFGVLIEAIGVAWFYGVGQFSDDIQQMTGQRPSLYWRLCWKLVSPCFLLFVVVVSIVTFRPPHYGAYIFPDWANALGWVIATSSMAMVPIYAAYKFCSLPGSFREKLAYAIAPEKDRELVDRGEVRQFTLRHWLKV
Chain of 6Xhis-hDAT (Q01959 whole entry): as above

## COC(=O)C(c1ccc([125I])cc1)[C@H]1CCCCN1Cc1ccc(N=[N+]=[N-])cc1 (mixture of isomers) [[^125I]-(±)-3a, [^125I]-(±)-threo-N-(p-Azido-benzyl)-4-iodomethylphenidate]
6Xhis-hDAT
  irreversible incorporation into DAT (labeled protein of ~80 kDa): demonstrating the incorporation of [^125I]-(±)-3a into the DAT
[1]
  radiochemical purity after storage: about 80%

## COC(=O)[C@H](c1ccc(I)cc1)[C@H]1CCCCN1 (racemic) [(±)-1b, (±)-threo-4-Iodomethylphenidate Hydrochloride]
DAT; previous pharmacological results
  higher DAT affinity versus methylphenidate: ~ 6 fold
DAT
  IC50: 0.014 ± 0.0001 µM
[2]
  improvement in DAT affinity versus methylphenidate: approximately two-fold
[3]
  comparison of binding and uptake inhibition values: essentially the same value for binding and uptake inhibition

## Fc1ccc(C(OCCN2CCN(CCCc3ccccc3)CC2)c2ccc(F)cc2)cc1 [GBR-12,909]
rDAT
  comparison of binding and uptake inhibition values: essentially the same value for binding and uptake inhibition

## COC(=O)[C@H](c1cccc(I)c1)[C@H]1CCCCN1 (racemic) [(±)-1f, (±)-threo-3-Iodomethylphenidate Hydrochloride]
[2]
  improvement in DAT affinity versus methylphenidate: ~ 5.5 fold

## CN1[C@@H]2CC[C@H]1C[C@@H](OC(c1ccccc1)c1ccccc1)C2 [benztropine]
rDAT
  comparison of binding and uptake inhibition values: essentially the same value for binding and uptake inhibition

## COC(=O)[C@H]1[C@@H](c2ccc(F)cc2)C[C@@H]2CC[C@H]1N2C [β-CFT, (−)-2-β-carbomethoxy-3-β-(4-fluorophenyl)tropane]
Rat striatal DAT
  block of [125I]-(±)-3a incorporation into DAT: 75–90%
